# What was measured:
# Hepatitis C virus [1] = experiment: Antiviral activity against Hepatitis C virus genotype 1a infected in human HuH7 cells assessed as inhibition of subgenomic replicon RNA replication after 72 hrs by luciferase reporter assay; format: functional, cell-based, Hepacivirus hominis; conditions: subtype 1a, Huh-7, 72 h
# Hepatitis C virus [2] = experiment: Antiviral activity against Hepatitis C virus genotype 1b infected in human HuH7 cells assessed as inhibition of subgenomic replicon RNA replication after 72 hrs by luciferase reporter assay; format: functional, cell-based, Hepacivirus hominis; conditions: Huh-7, 72 h
# [3] = Cytotoxicity against human HuH7 cells by MTT assay; format: cell-based, Huh-7
# Summary of the method: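 Huh-7-derived HCV replicon cell lines were used, with MTT as the vital dye read-out.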
# Hepatitis C virus [4] = experiment: Antiviral activity against Hepatitis C virus genotype 2a infected in human HuH7 cells assessed as inhibition of subgenomic replicon RNA replication after 72 hrs by luciferase reporter assay; format: functional, cell-based, Hepacivirus hominis; conditions: Huh-7, 72 h
# Hepatitis C virus [5] = experiment: Antiviral activity against Hepatitis C virus genotype 2b infected in human HuH7 cells assessed as inhibition of subgenomic replicon RNA replication after 72 hrs by luciferase reporter assay; format: functional, cell-based, Hepacivirus hominis; conditions: Huh-7, 72 h
# Hepatitis C virus [6] = experiment: Antiviral activity against Hepatitis C virus genotype 3a infected in human HuH7 cells assessed as inhibition of subgenomic replicon RNA replication after 72 hrs by luciferase reporter assay; format: functional, cell-based, Hepacivirus hominis; conditions: Huh-7, 72 h
# Hepatitis C virus [7] = experiment: Antiviral activity against Hepatitis C virus genotype 4a infected in human HuH7 cells assessed as inhibition of subgenomic replicon RNA replication after 72 hrs by luciferase reporter assay; format: functional, cell-based, Hepacivirus hominis; conditions: Huh-7, 72 h
# Hepatitis C virus [8] = experiment: Antiviral activity against Hepatitis C virus genotype 5a infected in human HuH7 cells assessed as inhibition of subgenomic replicon RNA replication after 72 hrs by luciferase reporter assay; format: functional, cell-based, Hepacivirus hominis; conditions: Huh-7, 72 h
# Hepatitis C virus [9] = experiment: Antiviral activity against Hepatitis C virus genotype 6a infected in human HuH7 cells assessed as inhibition of subgenomic replicon RNA replication after 72 hrs by luciferase reporter assay; format: functional, cell-based, Hepacivirus hominis; conditions: Huh-7, 72 h
# [10] = Drug anabolism in dog hepatocytes assessed as compound level at 10 uM after 24 hrs measured per million cells by mass spectrometer analysis; format: ADME, cell-based, Canis lupus familiaris, Hepatocyte
# [11] = Inhibition of N-terminal His6-tagged Hepatitis C virus genotype 1b isolate Con1 NS5B RNA-dependent RNA polymerase activity by plate reader analysis
# [12] = Inhibition of C-terminal His6-tagged and C-terminal 21 amino acids truncated Hepatitis C virus genotype 1a H77 NS5B RNA-dependent RNA polymerase activity using polyU or polyC RNA as template by microbeta plate reader analysis; set-up: species or system Hepatitis C virus (isolate H77)
# [13] = Inhibition of C-terminal His6-tagged and C-terminal 21 amino acids truncated Hepatitis C virus genotype 2a JFH-1 NS5B RNA-dependent RNA polymerase activity using polyU or polyC RNA as template by microbeta plate reader analysis; set-up: species or system Hepatitis C virus JFH-1
# [14] = Inhibition of C-terminal His6-tagged and C-terminal 21 amino acids truncated Hepatitis C virus genotype 3a VRL-69 NS5B RNA-dependent RNA polymerase activity using polyU or polyC RNA as template by microbeta plate reader analysis; set-up: species or system Hepatitis C virus subtype 3a
# [15] = Drug anabolism in human HuH7 cells assessed as compound level at 10 uM after 24 hrs measured per million cells by mass spectrometer analysis; format: ADME, cell-based; conditions: huh-7, 24 h
# [16] = Inhibition of C-terminal His6-tagged and C-terminal 21 amino acids truncated Hepatitis C virus genotype 5a SA13 NS5B RNA-dependent RNA polymerase activity using polyU or polyC RNA as template by microbeta plate reader analysis
# [17] = Inhibition of C-terminal His6-tagged and C-terminal 21 amino acids truncated Hepatitis C virus genotype 7a QC69 NS5B RNA-dependent RNA polymerase activity using polyU or polyC RNA as template by microbeta plate reader analysis; set-up: species or system Hepacivirus hominis
# [18] = Drug anabolism in human HuH7 cells assessed as triphosphate level at 10 uM after 24 hrs measured per million cells by mass spectrometer analysis; format: ADME, cell-based; conditions: huh-7, 24 h
# [19] = Drug anabolism in human HuH7 cells assessed as diphosphate level at 10 uM after 24 hrs measured per million cells by mass spectrometer analysis; format: ADME, cell-based; conditions: huh-7, 24 h
# [20] = Drug anabolism in human HuH7 cells assessed as monophosphate level at 10 uM after 24 hrs measured per million cells by mass spectrometer analysis; format: ADME, cell-based; conditions: huh-7, 24 h
# Hepatocyte [21] = experiment: Drug anabolism in human hepatocytes assessed as triphosphate level at 10 uM after 24 hrs measured per million cells by mass spectrometer analysis; format: ADME, cell-based
# Hepatocyte [22] = experiment: Drug anabolism in human hepatocytes assessed as diphosphate level at 10 uM after 24 hrs measured per million cells by mass spectrometer analysis; format: ADME, cell-based
# Hepatocyte [23] = experiment: Drug anabolism in human hepatocytes assessed as monophosphate level at 10 uM after 24 hrs measured per million cells by mass spectrometer analysis; format: ADME, cell-based
# Hepatocyte [24] = experiment: Drug anabolism in rat hepatocytes assessed as triphosphate level at 10 uM after 24 hrs measured per million cells by mass spectrometer analysis; format: ADME, cell-based
# Hepatocyte [25] = experiment: Drug anabolism in rat hepatocytes assessed as diphosphate level at 10 uM after 24 hrs measured per million cells by mass spectrometer analysis; format: ADME, cell-based
# Hepatocyte [26] = experiment: Drug anabolism in rat hepatocytes assessed as monophosphate level at 10 uM after 24 hrs measured per million cells by mass spectrometer analysis; format: ADME, cell-based
# [27] = Drug anabolism in dog hepatocytes assessed as triphosphate level at 10 uM after 24 hrs measured per million cells by mass spectrometer analysis; format: ADME, cell-based, Canis lupus familiaris, Hepatocyte
# [28] = Drug anabolism in dog hepatocytes assessed as diphosphate level at 10 uM after 24 hrs measured per million cells by mass spectrometer analysis; format: ADME, cell-based, Canis lupus familiaris, Hepatocyte
# [29] = Drug anabolism in dog hepatocytes assessed as monophosphate level at 10 uM after 24 hrs measured per million cells by mass spectrometer analysis; format: ADME, cell-based, Canis lupus familiaris, Hepatocyte
# [30] = Total clearance in Sprague-Dawley rat at 2 mg/kg, iv and 5 mg/kg, po by WinNonlin non-compartmental analysis; format: ADME, organism-based; conditions: in vivo
# Summary of the method: (§1)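 PK study animals were male Sprague–Dawley rats.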
# [31] = Volume of distribution at steady state in Sprague-Dawley rat at 2 mg/kg, iv and 5 mg/kg, po by WinNonlin non-compartmental analysis; format: ADME, organism-based; conditions: in vivo, read-out: Vdss
# Summary of the method: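 Pharmacokinetics were determined in male Sprague–Dawley rats.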
# [32] = Cmax in Sprague-Dawley rat at 5 mg/kg, po by WinNonlin non-compartmental analysis; format: ADME, organism-based; set-up: dose 5 mg/kg, route oral; conditions: in vivo; summary of the method: as §1
# [33] = Total clearance in Beagle dog at 2 mg/kg, iv and 5 mg/kg, po by WinNonlin non-compartmental analysis; format: ADME, organism-based, Canis lupus familiaris; conditions: in vivo
# [34] = Volume of distribution at steady state in Beagle dog at 2 mg/kg, iv and 5 mg/kg, po by WinNonlin non-compartmental analysis; format: ADME, organism-based, Canis lupus familiaris; conditions: in vivo, read-out: Vdss
# [35] = Cmax in Beagle dog at 5 mg/kg, po by WinNonlin non-compartmental analysis; format: ADME, organism-based, Canis lupus familiaris; set-up: dose 5 mg/kg, route oral; conditions: in vivo
# [36] = Total clearance in cynomolgus monkey at 2 mg/kg, iv and 5 mg/kg, po by WinNonlin non-compartmental analysis; format: ADME, organism-based, Macaca fascicularis; conditions: in vivo
# [37] = Volume of distribution at steady state in cynomolgus monkey at 2 mg/kg, iv and 5 mg/kg, po by WinNonlin non-compartmental analysis; format: ADME, organism-based, Macaca fascicularis; conditions: in vivo, read-out: Vdss
# [38] = Cmax in cynomolgus monkey at 5 mg/kg, po by WinNonlin non-compartmental analysis; format: ADME, organism-based, Macaca fascicularis; set-up: dose 5 mg/kg, route oral; conditions: in vivo
# [39] = Mitochondrial toxicity in human HepG2 cells assessed as increase in lactate production up to 10 uM measured for 14 days; format: cell-based, Mitochondria; conditions: hepg2, 336 h
# [40] = Mitochondrial toxicity in human HepG2 cells assessed as decrease in mitochondrial DNA content up to 10 uM measured for 14 days; format: cell-based, Mitochondria; conditions: hepg2, 336 h
# [41] = Cytotoxicity in rat liver epithelial cells; format: cell-based, Epithelial cell
# [42] = Cytotoxicity in rat kidney fibroblasts; set-up: species or system Fibroblast
# [43] = Cytotoxicity in rat heart myoblasts; set-up: species or system Myoblast
# [44] = Inhibition of erythroid progenitor proliferation in human bone marrow cells up to 100 uM; format: cell-based; conditions: bone marrow cell
# [45] = Inhibition of myeloid progenitor proliferation in human bone marrow cells up to 100 uM; format: cell-based; conditions: bone marrow cell
# Salmonella typhimurium = experiment: Genotoxicity in Salmonella typhimurium by Ames test; format: toxicity, organism-based; conditions: salmonella enterica subsp. enterica serovar typhimurium
# Rattus norvegicus = experiment: Toxicity in rat assessed as animal death up to 400 mg/kg, po administered as single dose; format: organism-based; set-up: dose 400 mg/kg, route oral; conditions: in vivo
# Hepatocyte [46] = experiment: Drug anabolism in human hepatocytes assessed as compound level at 10 uM after 24 hrs measured per million cells by mass spectrometer analysis; format: ADME, cell-based
# Hepatocyte [47] = experiment: Drug anabolism in rat hepatocytes assessed as compound level at 10 uM after 24 hrs measured per million cells by mass spectrometer analysis; format: ADME, cell-based
smiles,measurement,setting,value
C[C@@]1(O)[C@H](O)[C@@H](CO)O[C@H]1c1ccc2c(N)ncnn12,EC50,Hepatitis C virus [1],760 nM
same,EC50,Hepatitis C virus [2],1600 nM
same,CC50,[3],> 100000 nM
same,EC50,Hepatitis C virus [4],630 nM
same,EC50,Hepatitis C virus [5],410 nM
same,EC50,Hepatitis C virus [6],420 nM
same,EC50,Hepatitis C virus [7],880 nM
same,EC50,Hepatitis C virus [8],820 nM
same,EC50,Hepatitis C virus [9],1000 nM
same,Drug metabolism,[10],29.7 pmol
same,IC50,[11],370 nM
same,IC50,[12],570 nM
same,IC50,[13],390 nM
same,IC50,[14],500 nM
same,Drug metabolism,[15],31.8 pmol
same,IC50,[16],480 nM
same,IC50,[17],810 nM
same,Drug metabolism,[18],9.33 pmol
same,Drug metabolism,[19],0.53 pmol
same,Drug metabolism,[20],3.36 pmol
same,Drug metabolism,Hepatocyte [21],487 pmol
same,Drug metabolism,Hepatocyte [22],40.5 pmol
same,Drug metabolism,Hepatocyte [23],27.6 pmol
same,Drug metabolism,Hepatocyte [24],49.9 pmol
same,Drug metabolism,Hepatocyte [25],9.7 pmol
same,Drug metabolism,Hepatocyte [26],7.3 pmol
same,Drug metabolism,[27],51.2 pmol
same,Drug metabolism,[28],8.3 pmol
same,Drug metabolism,[29],7 pmol
same,clearance,[30],18.8 mL/min/kg
same,Vd,[31],4.19 L/kg
same,Cmax,[32],2380 nM
same,clearance,[33],11.4 mL/min/kg
same,Vd,[34],5.22 L/kg
same,Cmax,[35],8360 nM
same,clearance,[36],20.5 mL/min/kg
same,Vd,[37],2.43 L/kg
same,Cmax,[38],820 nM
same,Activity,[39],Non-toxic
same,Activity,[40],Non-toxic
same,CC50,[41],190000 nM
same,CC50,[42],> 250000 nM
same,CC50,[43],> 250000 nM
same,Activity,[44],Non-toxic
same,Activity,[45],Non-toxic
same,Activity,Salmonella typhimurium,Non-toxic
same,Activity,Rattus norvegicus,Toxic
same,Drug metabolism,Hepatocyte [46],46.2 pmol
same,Drug metabolism,Hepatocyte [47],16.9 pmol
